Reference: ChEMBL document CHEMBL1821687, “Discovery, synthesis, and biological evaluation of novel SMN protein modulators” (J Med Chem, 2011)
Blank lines part the entries; values can stand above or below the molecule they belong to. The source made the active and inactive calls. No cut-off for these calls is given here.

Assays:
[1] = system: Liver; assay: Half-life in mouse liver microsome at 1 uM; assay type: ADME; settings: microsomes
[2] = target: Survival motor neuron protein (Homo sapiens) (UniProt Q16637); assay: Activation of SMN expressed in HEK293 cells assessed as concentration required to reach 50% of maximum luciferase signal by SMN2-promotor driven luciferase reporter gene assay; assay type: cell-based
Method in brief: (§1)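 HEK-293 cells stably carrying the SMN2 reporter construct, kept in DMEM with 10% FCS, glutamax, pyruvate, pen/strep and 200 µg/mL hygromycin, and assayed without hygromycin. 2,000 cells/well were plated and adhered overnight at 37 °C, 5% CO2. Compounds were added as a 7-point titration, 50 µM to 25 nM final, in 0.46% DMSO, for 30–36 h. OneGlo luminescence was normalized to 4.5 mM sodium butyrate (100%) and DMSO (0%).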

[3] = system: Caco-2; assay: Apparent permeability from basolateral side to apical side of human Caco2 cells at 10 uM; assay type: ADME, cell-based; settings: caco-2, 10 µM
[4] = target: Survival motor neuron protein (Homo sapiens) (UniProt Q16637); assay: Activation of SMN expressed in HEK293 cells assessed as rate of induction by SMN2-promotor driven luciferase reporter gene assay relative to basal level; assay type: cell-based; parameters: concentration or dose not given beside the values; method in brief: as §1
[5] = target: T1, Luciferin 4-monooxygenase (Luciola lateralis, UniProt Q01158); assay: Inhibition of fire fly luciferase; parameters: species or system Aquatica lateralis
T1 sequence (Q01158 whole entry): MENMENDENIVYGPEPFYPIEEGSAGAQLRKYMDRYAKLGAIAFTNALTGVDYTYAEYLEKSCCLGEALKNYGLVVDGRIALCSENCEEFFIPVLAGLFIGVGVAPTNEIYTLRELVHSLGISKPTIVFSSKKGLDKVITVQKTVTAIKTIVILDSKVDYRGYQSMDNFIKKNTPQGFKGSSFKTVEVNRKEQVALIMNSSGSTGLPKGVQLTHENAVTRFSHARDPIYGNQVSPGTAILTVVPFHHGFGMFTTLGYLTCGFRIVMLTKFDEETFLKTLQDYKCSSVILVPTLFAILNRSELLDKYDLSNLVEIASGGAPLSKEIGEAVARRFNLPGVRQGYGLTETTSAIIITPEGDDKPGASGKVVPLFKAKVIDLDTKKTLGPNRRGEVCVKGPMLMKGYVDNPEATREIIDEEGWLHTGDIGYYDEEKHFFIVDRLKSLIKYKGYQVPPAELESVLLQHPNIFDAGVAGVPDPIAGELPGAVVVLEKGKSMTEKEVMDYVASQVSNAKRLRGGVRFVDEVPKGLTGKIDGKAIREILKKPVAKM

[6] = system: Caco-2; assay: Apparent permeability from apical side to basolateral side of human Caco2 cells at 10 uM; assay type: ADME, cell-based; settings: caco-2, 10 µM
[7] = Half-life in human serum; assay type: ADME, cell-free
[8] = Plasma concentration in Swiss albino mouse at 30 mg/kg, po after 24 hrs; assay type: ADME, organism-based; parameters: dose 30 mg/kg, route oral
Method in brief: (§2)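 Male Swiss Albino mice received a single 30 mg/kg oral gavage dose. Compound levels were measured in plasma and brain over time, and PK parameters were derived from the concentration–time data.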

[9] = system: Brain; assay: AUC (infinity) in brain of Swiss albino mouse at 30 mg/kg, po; assay type: ADME, organism-based; parameters: time infinity, dose 30 mg/kg, route oral; settings: in vivo; method in brief: as §2
[10] = system: Plasma; assay: AUClast in plasma of Swiss albino mouse at 30 mg/kg, po; assay type: ADME, organism-based; parameters: time 0 - last, dose 30 mg/kg, route oral; settings: in vivo; method in brief: as §2
[11] = Plasma concentration in Swiss albino mouse at 30 mg/kg, po after 12 hrs; assay type: ADME, organism-based; parameters: dose 30 mg/kg, route oral; method in brief: as §2
[12] = Plasma concentration in Swiss albino mouse at 30 mg/kg, po after 0.5 hrs; assay type: ADME, organism-based; parameters: dose 30 mg/kg, route oral; method in brief: as §2
[13] = system: Plasma; assay: Half-life in plasma of Swiss albino mouse at 30 mg/kg, po; assay type: ADME, organism-based; parameters: dose 30 mg/kg, route oral; settings: in vivo; method in brief: as §2
[14] = system: Plasma; assay: Cmax in plasma of Swiss albino mouse at 30 mg/kg, po; assay type: ADME, organism-based; parameters: dose 30 mg/kg, route oral; settings: in vivo; method in brief: as §2
[15] = Plasma concentration in Swiss albino mouse at 30 mg/kg, po after 2 hrs; assay type: ADME, organism-based; parameters: dose 30 mg/kg, route oral; method in brief: as §2
[16] = Ratio of AUC in brain to AUC in plasma in Swiss albino mouse at 30 mg/kg, po; assay type: ADME, organism-based; parameters: dose 30 mg/kg, route oral; settings: brain and plasma
Method in brief: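 Single oral gavage dose of 30 mg/kg given to male Swiss Albino mice; compound concentrations measured in both plasma and brain, from which brain and plasma exposure parameters were derived; animals observed for behavioural disturbance throughout the study.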

[17] = system: Brain; assay: Drug level in Swiss albino mouse brain at 30 mg/kg, po after 4 hrs; assay type: ADME, organism-based; parameters: dose 30 mg/kg, route oral; settings: in vivo; method in brief: as §2
[18] = Plasma concentration in Swiss albino mouse at 30 mg/kg, po after 4 hrs; assay type: ADME, organism-based; parameters: dose 30 mg/kg, route oral; method in brief: as §2
[19] = system: Brain; assay: Drug level in Swiss albino mouse brain at 30 mg/kg, po after 0.25 hr; assay type: ADME, organism-based; parameters: dose 30 mg/kg, route oral; settings: in vivo; method in brief: as §2
[20] = system: Plasma; assay: AUC (infinity) in plasma of Swiss albino mouse at 30 mg/kg, po; assay type: ADME, organism-based; parameters: dose 30 mg/kg, route oral, time infinity; settings: in vivo; method in brief: as §2
[21] = system: Brain; assay: Drug level in Swiss albino mouse brain at 30 mg/kg, po after 2 hrs; assay type: ADME, organism-based; parameters: dose 30 mg/kg, route oral; settings: in vivo; method in brief: as §2
[22] = Plasma concentration in Swiss albino mouse at 30 mg/kg, po after 1 hr; assay type: ADME, organism-based; parameters: dose 30 mg/kg, route oral; method in brief: as §2
[23] = system: Brain; assay: Drug level in Swiss albino mouse brain at 30 mg/kg, po after 0.083 hr; assay type: ADME, organism-based; parameters: dose 30 mg/kg, route oral; settings: in vivo
[24] = system: Brain; assay: Drug level in Swiss albino mouse brain at 30 mg/kg, po after 8 hrs; assay type: ADME, organism-based; parameters: dose 30 mg/kg, route oral; settings: in vivo; method in brief: as §2
[25] = system: Brain; assay: Drug level in Swiss albino mouse brain at 30 mg/kg, po after 1 hr; assay type: ADME, organism-based; parameters: dose 30 mg/kg, route oral; settings: in vivo; method in brief: as §2
[26] = system: Brain; assay: Drug level in Swiss albino mouse brain at 30 mg/kg, po after 0.5 hr; assay type: ADME, organism-based; parameters: dose 30 mg/kg, route oral; settings: in vivo; method in brief: as §2
[27] = system: Brain; assay: AUClast in brain of Swiss albino mouse at 30 mg/kg, po; assay type: ADME, organism-based; parameters: time 0 - last, dose 30 mg/kg, route oral; settings: in vivo; method in brief: as §2
[28] = system: Brain; assay: Drug level in Swiss albino mouse brain at 30 mg/kg, po after 12 hrs; assay type: ADME, organism-based; parameters: dose 30 mg/kg, route oral; settings: in vivo; method in brief: as §2
[29] = system: Brain; assay: Drug level in Swiss albino mouse brain at 30 mg/kg, po after 24 hrs; assay type: ADME, organism-based; parameters: dose 30 mg/kg, route oral; settings: in vivo; method in brief: as §2
[30] = Plasma concentration in Swiss albino mouse at 30 mg/kg, po after 8 hrs; assay type: ADME, organism-based; parameters: dose 30 mg/kg, route oral; method in brief: as §2
[31] = system: Brain; assay: Cmax in brain of Swiss albino mouse at 30 mg/kg, po; assay type: ADME, organism-based; parameters: dose 30 mg/kg, route oral; settings: in vivo; method in brief: as §2
[32] = Plasma concentration in Swiss albino mouse at 30 mg/kg, po after 0.083 hrs; assay type: ADME, organism-based; parameters: dose 30 mg/kg, route oral
[33] = system: Brain; assay: Half-life in brain of Swiss albino mouse at 30 mg/kg, po; assay type: ADME, organism-based; parameters: dose 30 mg/kg, route oral; settings: in vivo; method in brief: as §2
[34] = Plasma concentration in Swiss albino mouse at 30 mg/kg, po after 0.25 hrs; assay type: ADME, organism-based; parameters: dose 30 mg/kg, route oral; method in brief: as §2
[35] = target: Survival motor neuron protein (Homo sapiens) (UniProt Q16637); assay: Activation of SMN in human fibroblast cells obtained from type 1 SMA patients assessed as increase in SMN protein level by quantitative Western blot method; assay type: cell-based
Method in brief: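 Type I SMA patient fibroblasts (3813 line) were seeded at 8,000 cells/cm2 24 h before dosing, with medium and compound renewed every 24 h for 72 h. Lysates (10 µg protein/lane) were immunoblotted for SMN (4f11 antibody) and α-tubulin. Band intensity was normalized to tubulin and expressed as fold over the DMSO control.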

[36] = target: Survival motor neuron protein (Homo sapiens) (UniProt Q16637); assay: Activation of SMN expressed in HEK293 cells by SMN2-promotor driven luciferase reporter gene assay; assay type: cell-based; method in brief: as §1

Chain of Survival motor neuron protein (Homo sapiens) (Q16637 whole entry): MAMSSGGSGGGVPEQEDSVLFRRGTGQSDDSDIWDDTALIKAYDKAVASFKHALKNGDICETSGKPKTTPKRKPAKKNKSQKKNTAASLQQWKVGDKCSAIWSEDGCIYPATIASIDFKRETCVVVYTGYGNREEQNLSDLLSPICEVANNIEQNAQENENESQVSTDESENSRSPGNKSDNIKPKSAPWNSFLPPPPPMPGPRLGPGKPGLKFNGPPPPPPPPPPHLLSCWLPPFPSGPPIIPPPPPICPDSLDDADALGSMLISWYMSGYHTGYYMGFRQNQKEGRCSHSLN

SMILES: O=C(Nc1ccccc1)C1CCN(c2ncc(-c3ccc4c(c3)OCCCO4)s2)CC1
t1/2 [1]: < 15 min
Activity [2]: 0.049 µM
Activity [4]: 353%
IC50 ([5]; read-out: IC50): 4 µM

SMILES: COc1nc(-c2ccccc2)nnc1-c1ccccc1
Activity [35]: Dose-dependent effect
Activity [36]: Active

SMILES: NC(=O)C1CCN(c2nccc(-c3ccc4c(c3)OCCO4)n2)CC1
Activity [2]: 1.22 µM
Activity [4]: 364%

SMILES: CC(=O)N1CCN(c2nc(-c3ccc(Br)cc3)cs2)CC1
Activity [2]: 3.07 µM
Activity [4]: 234%

SMILES: COc1cc(-c2csc(N3CCC(C(N)=O)CC3)n2)cc(OC)c1OC
Activity [2]: 19.4 µM
Activity [4]: 73%

Now from value to molecule, other results behind:

t1/2 [1]: 18 min
Papp [3]: 17.3 ×10⁻⁶ cm/s
IC50 ([5]; read-out: IC50): 10 µM
Papp [6]: 40.1 ×10⁻⁶ cm/s
SMILES: CC(C)Oc1cccc(-c2ccnc(N3CCC(C(N)=O)CC3)n2)c1
Activity [2]: 0.154 µM
Activity [4]: 298%

half-life [7]: 90 min
SMILES: O=C([O-])CCCc1ccccc1.[Na+] [SODIUM PHENYLBUTYRATE]

t1/2 [1]: 30 min
concentration at 24 h [8]: 60 nM
AUC [9]: 607 ng·h/mL
AUClast [10]: 1857 ng·h/mL
concentration at 12 h [11]: 19 nM
concentration at 0.5 h [12]: 1200 nM
t1/2 [13]: 347 min
Papp [3]: 0.3 ×10⁻⁶ cm/s
Cmax [14]: 3720 nM
concentration at 2 h [15]: 600 nM
Kp [16]: 0.29
Drug uptake [17]: 0.083 µmol/kg
concentration at 4 h [18]: 2.8 nM
Drug uptake [19]: 0.31 µmol/kg
AUC [20]: 1429 ng·h/mL
Drug uptake [21]: 0.23 µmol/kg
concentration at 1 h [22]: 1270 nM
Drug uptake [23]: 1.28 µmol/kg
Drug uptake [24]: 0 µmol/kg
Drug uptake [25]: 0.6 µmol/kg
Drug uptake [26]: 0.4 µmol/kg
AUClast [27]: 546 ng·h/mL
IC50 ([5]; read-out: IC50): 0.8 µM
Drug uptake [28]: 0 µmol/kg
Drug uptake [29]: 0.023 µmol/kg
concentration at 8 h [30]: 25 nM
Papp [6]: 6.1 ×10⁻⁶ cm/s
Cmax [31]: 1.28 µmol/kg
concentration at 0.083 h [32]: 3720 nM
t1/2 [33]: 326 min
concentration at 0.25 h [34]: 1200 nM
SMILES: CC(C)Oc1cccc(-c2cnc(N3CCC(C(N)=O)CC3)s2)c1
Activity [2]: 0.077 µM
Activity [4]: 709%

t1/2 [1]: 7 min
IC50 ([5]; read-out: IC50): 6.4 µM
SMILES: Cc1ccc(-c2cnc(N3CCC(C(N)=O)CC3)s2)cc1
Activity [2]: 0.077 µM
Activity [4]: 609%

t1/2 [1]: 12 min
Papp [3]: 12.1 ×10⁻⁶ cm/s
IC50 [5]: Not Active
Papp [6]: 30.7 ×10⁻⁶ cm/s
SMILES: NC(=O)C1CCN(c2nc(-c3ccc(Br)cc3)cs2)CC1
Activity [2]: 1.22 µM
Activity [35]: Dose-dependent effect
Activity [4]: 268%
Activity [36]: Active
